This data set can be described thus: Toxicity liver stage against HepG2, at 10uM. To be noted: human, HepG2-A16-CD81EGFP cells; read-out: INHIBITION
The format is cell-based. On the set-up: test concentration 10 uM, cell line HepG2-A16-CD81EGFP. In outline: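 Uninfected HepG2-A16-CD81EGFP cells, 3 × 10^3 per well, 1536-well, plated on prespotted compound at 10 μM final, parasite-free screening media added to match infected plates; puromycin 10 μM positive, DMSO 0.5% negative; run in parallel with 48 h PbLuc assay at 37 °C, 5% CO2; viability by CellTiter-Glo luminescence, normalized to controls.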
For the compound `CCCC1CN(CCOC)C(=O)c2cccnc2O1` (configuration not stated), the cytotoxicity at 10 µM was 5.42%. Next, `CC(C)CCNC(=O)c1ccc(-n2cnc3ccccc3c2=O)cc1`: -6.17%. Regarding `Cc1cc(NCCO)nc2[nH]nc(N)c12`, the cytotoxicity at 10 µM was -51.7%. `CC(=O)c1c(C)nn(CC(=O)Nc2ccc(F)cc2)c1C`: the cytotoxicity at 10 µM was -72%. Next, `CC(C)OC(=O)CN1N=C(C(=O)N2CCCC2)S(=O)(=O)c2ccccc21`: -2.93%. Next, `O=C(NCc1nc2ccccc2[nH]1)c1cnn2c1OCCC2`: 0.0962%; `CC(NC(=O)C1CN(c2ncnc3c2nnn3C)C1)c1ccccc1` (configuration not stated): 2.8%; `Cc1cccn2c(=O)cc(OC(=O)c3ccccc3Cl)nc12`: 10.7%. Next, `O=C(N1CCOCC1)N1CCc2ncnc(NC3CC3)c2CC1`: -20.9%. In the case of `Cc1cccc(CN2C[C@@H]3CN(C(=O)c4ccsc4)C[C@@H]3C2=O)c1`, the cytotoxicity at 10 µM was -18.8%. For the compound `Cc1cc(NC(=O)CCn2nc(C)c3ccccc32)n(C)n1`, the cytotoxicity at 10 µM amounted to 3.4%. Next, `CCN(CC)C(=O)CSc1nc2cc(C)nc-2c(O)n1Cc1ccco1`: 3.49%; `Cc1nn(C)cc1S(=O)(=O)N(CCc1ccccc1)Cc1ccn(C)n1`: 1.43%; `CCc1c(C)nn2c(O)cc(C3CCN(C(=O)C4CC4)C3)nc12` (configuration not stated): 1.97%. As for `CNc1cc(C2CN(C(=O)c3cscn3)CCO2)nc(C)n1` (configuration not stated), the cytotoxicity at 10 µM was 9.49%. Next, `COc1cc2c(cc1CN1CCc3sccc3C1C)OCO2` (configuration not stated): 7.01%; `CC(C)C(=O)N1CCCC1c1nc(N(C)C)ncc1-c1ccc(Cl)cc1` (configuration not stated): 20.1%; `Cc1cc(N2CCOC(c3ccncn3)C2)ncn1` (configuration not stated): 2.91%. As to `Cc1nccc(CC2COCCN(c3cnccn3)C2)n1` (configuration not stated), the cytotoxicity at 10 µM was found to be 0.933%. `CC(=O)N1CCCC1c1cc(Nc2nnc(C)s2)nc(C)n1` (configuration not stated): the cytotoxicity at 10 µM was -18.2%. Next, `O=S1(=O)NC(C2CCN(Cc3ccccn3)CC2)Nc2ccccc21` (configuration not stated): -33.6%; `Cc1cc(C(F)(F)F)c2c(C3CCCN(C(=O)C4CC4)C3)noc2n1` (configuration not stated): -25.1%. Next, `O=C1NC2(Cc3ccccc31)CN(CC1CCNCC1)C2`: 10.8%. As for `CN(C)c1ccc(C(=O)N2CCCc3cc(OC(F)(F)F)ccc32)cn1`, the cytotoxicity at 10 µM is -45.9%. Take `CCc1ccc2c(c1)C(CCNC(=O)CCc1ccsc1)C(=O)N2` (configuration not stated): the cytotoxicity at 10 µM was -41.5%. Next, `C1CC(CN2CCCCC2C2OCCO2)C1` (configuration not stated): -12.8%. As to `Cc1cc(N(Cc2cccs2)C2CC2)n2nc(C(F)(F)F)nc2n1`, the cytotoxicity at 10 µM is -2.1%. Next, `O=S(=O)(c1cc(F)ccc1N1CC(n2cccn2)C1)C(F)(F)F`: 11.3%; `COc1cccc(CC2CCCN2Cc2nccn2C)c1` (configuration not stated): -6.16%. Next, `COC(=O)CC(NC(=O)CCn1cccn1)c1ccc(C)cc1` (configuration not stated): 3.28%; `Cc1cc(C)cc(C(C)NCc2nnc(C)s2)c1` (configuration not stated): -5.77%; `COc1ccc(CN(C)Cc2c(C)noc2C)c(Br)c1OC`: -0.2%. For `Cc1noc(NCc2ccc(F)cc2)n1`, the cytotoxicity at 10 µM is -5.92%. On to `CN(C)c1cccc(C2CCCN2Cc2nnnn2C2CC2)c1` (configuration not stated), for which the cytotoxicity at 10 µM is 5.15%.

With `COc1cc(CNCCc2cc(F)cc3c2OCOC3)cc(OC)c1`, the cytotoxicity at 10 µM was -1.51%. Next, `CSC(C)CC(=O)N1CCC(n2ccnn2)CC1` (configuration not stated): -47.9%.

Take `O=C(NS(=O)(=O)c1cnn(-c2ccccc2F)c1)c1ccco1`: the cytotoxicity at 10 µM was -8.86%. Next, `Cc1ccc(N(C)Cc2nnnn2C2CC2)c(C)c1`: 8.81%; `O=C(CN1CCOc2ccc(Cl)cc21)NCCCn1cccn1`: -0.174%; `Cc1cc(NC(=O)CSc2nc(=O)ccn2C(C)C)no1`: 0.841%. Consider `COC(=O)CCCNC(=O)Nc1ccccc1OC`, for which the cytotoxicity at 10 µM stood at 6.45%.

For `CCCNC(=O)c1cccc2ncccc12`, the cytotoxicity at 10 µM is -50.3%.

Regarding `COc1ccccc1C(C)CC(=O)N1CCN(S(N)(=O)=O)CC1` (configuration not stated), the cytotoxicity at 10 µM is -51.3%. `N#Cc1cc(F)ccc1Cn1cnc(C2CCC2)cc1=O`: the cytotoxicity at 10 µM is -5.32%. Next, `CCc1nc(CC(=O)NCC2(C(N)=O)CCOCC2)cs1`: -9.92%; `CCCN1CCC(NC(=O)NCCc2nc(CC)c(C)s2)CC1`: -19%.

In the case of `Cc1cc(S(=O)(=O)N2CCCc3ccc(F)cc32)sc1C(=O)O`, the cytotoxicity at 10 µM stood at 18.1%. Next, `Cn1ccnc1SCc1nc(C(C)(C)NC(=O)OC(C)(C)C)no1`: -0.679%; `Cn1cnc(S(=O)(=O)N2CCCC2)c1Cl`: 15.1%; `CCNS(=O)(=O)c1ccc(C)c(C(=O)N(C)Cc2ccco2)c1`: 0.685%.

As to `CN(Cc1ccccc1Br)C(=O)Cn1nc(-c2ccc(F)cc2)oc1=O`, the cytotoxicity at 10 µM came out at 9.46%. Next, `Cc1nn(C(C)C)c(C)c1NC(=O)c1ccncc1`: -17.3%; `CCn1ccnc1CN1CCN(Cc2ccccn2)CC1C` (configuration not stated): 14.3%; `Cc1nc(CN2CCC23CCN(Cc2ccoc2)CC3)cs1`: -109%. Regarding `CC(C)N(C)Cc1cc(=O)n2c(n1)CN(C(=O)c1ccc[nH]1)CCC2`, the cytotoxicity at 10 µM is -105%. Next, `CCOc1ccc(OCc2nc3c(c(=O)[nH]2)CCNC3)cc1`: 8.55%. Next, `O=C(c1cn2cc(Cl)cnc2n1)N1CCOCC(O)(CN2CCCC2)C1` (configuration not stated): -8.42%. Regarding `CC1(C)CN(S(=O)(=O)N2CCOCC2)CC1c1ccccc1` (configuration not stated), the cytotoxicity at 10 µM came out at 1.69%. Turning to `CN(Cc1n[nH]c2c1CCC2)c1nc(C2CCCC2)nc2c1CNC2`, the cytotoxicity at 10 µM was -3.86%. Regarding `CCc1nc2c(N3CCC4(CC3)CC(=O)N(CC)C4)ncnc2o1`, the cytotoxicity at 10 µM was -3.2%. Next, `Cc1nnc(NCCn2nc(C)c(Cl)c2C)o1`: 1.91%; `COc1ccc(NC(=O)c2ccc(CN3CC[C@H](O)C3)cc2)c(OC)n1`: 6.21%. As for `O=C1CCCCN1CCCC(=O)N1CCC2(CC1)[C@H](O)C[C@@H]2O`, the cytotoxicity at 10 µM was 1.12%. Take `CN(C)c1nc2c(c(N(C)Cc3n[nH]c4c3CCCCC4)n1)CCNC2`: the cytotoxicity at 10 µM amounted to 2.95%. Turning to `Cc1ccc([C@@H]2CN(C(=O)c3cc[nH]c3)C[C@H]2NC(=O)C2CC2)cc1`, the cytotoxicity at 10 µM is -7.59%. For `Cc1cnccc1NCCn1ccnc1C1CCCCC1`, the cytotoxicity at 10 µM is -4.2%. Next, `Cc1ccc(OC2(C(=O)O)CCN(C(=O)c3ccsc3)CC2)cn1`: -4.09%; `O=C1NCCCc2[nH]c(C3CCCN(C(=O)C4CC4)C3)nc21` (configuration not stated): 3.55%. Next, `Cc1nc[nH]c1CNCc1cccnc1N(C)C1CCCCC1`: 5.32%.

On to `CC(O)CN1CC2(CCC1=O)CCN(C(=O)c1cnn(C)c1)CC2` (configuration not stated), for which the cytotoxicity at 10 µM turned out to be 3.74%. Next, `COc1ccc(Cc2ncc3c(n2)CN(C(=O)C2COCCO2)C3)cc1` (configuration not stated): -0.579%; `CCCOCC(=O)N1CCc2c(cccc2S(=O)(=O)N2CCOCC2)C1`: 2.71%. Next, `COCc1cc(N(C)CCc2c(C)n[nH]c2C)ncn1`: 0.681%; `CC(=O)N1CCOC(CNC(=O)c2cccc(CCC(C)(C)O)c2)C1` (configuration not stated): 0.303%. Next, `Cc1oc(-c2cccc(F)c2)nc1CN1CCOCS1(=O)=O`: 2.74%; `COc1ccc(CC2(CO)CCN(c3cc(N)ncn3)CC2)cc1`: -12.9%. Take `COCCN1CCC(CN(CC2CCCO2)C(=O)COC)CC1` (configuration not stated): the cytotoxicity at 10 µM was -21.1%. As to `Cn1c(Cn2ccnc2)nnc1C1CCCN(C2CCCCC2)C1` (configuration not stated), the cytotoxicity at 10 µM is -13.2%. Consider `CCn1ccnc1CN1CCC(CNC(=O)c2ccc(C)nc2)C1` (configuration not stated), for which the cytotoxicity at 10 µM is -8.8%.

For `Nc1nccc(NCc2cc3n(n2)CCCN(C2CCCCC2)C3)n1`, the cytotoxicity at 10 µM is -16%. Next, `CCCc1cc(CNC(=O)C2CCOc3ccccc3C2)on1` (configuration not stated): -3.8%; `Cc1cnn(C2CN(CC(=O)NCc3ccccn3)C2)c1`: -10.9%; `N#Cc1ccc(CN2CCC(c3ccnn3CCO)CC2)cc1`: -1.72%. Turning to `Cc1cc(C2CCCN2CC(=O)N(CCC#N)c2ccccc2F)on1` (configuration not stated), the cytotoxicity at 10 µM is -1.5%. Regarding `CCN(CC)Cc1ccc(C(=O)N2CCN(CC(C)O)CC2)cc1` (configuration not stated), the cytotoxicity at 10 µM was -12.6%. Next, `CN(C)C[C@H]1OC[C@@H]2CCN(S(=O)(=O)c3ccccc3)C[C@@H]21`: 1.44%; `Cc1nc(CC(=O)N2CCC(c3nn(C)c4ncccc34)CC2)cs1`: -18.9%. Next, `CCOC1COC2(CCN(CC3CC3)CC2)C1` (configuration not stated): -106%; `O=C(c1ccc(F)cc1)N1CCC2(CCCN2CC2CC2)CC1`: 5.05%.

With `COCC(=O)NCc1cc(=O)n2c(n1)CN(CC1CC1)CCC2`, the cytotoxicity at 10 µM is -88.5%. Next, `c1cncc(CO[C@H]2CN(Cc3ccco3)[C@@H]3COC[C@H]23)c1`: -101%; `Cc1nc[nH]c1CN1CCc2nc3scc(C)c3c(=O)n2CC1`: -35.7%; `COCCC(=O)N1C[C@H]2CN(Cc3cccc(C)n3)C(=O)[C@H]2C1`: 4.4%.

For `CC(C)CC(=O)N1CC[C@H]2N(C)CC[C@@]2(C(=O)Nc2cccnc2)CC1`, the cytotoxicity at 10 µM was -96.9%. Next, `O=C(NCc1cc(=O)n2c(n1)CN(CC1CCOC1)CCC2)C1CC1` (configuration not stated): -11.2%; `O=C([C@@H]1C[C@@H]2CCN(Cc3ccoc3)C[C@H]2O1)N1CCCC1`: -101%. Next, `c1ccc(CN2CCO[C@H]3[C@H](OCCN4CCCC4)CC[C@@H]32)nc1`: -1.5%.

The record behind these values is ChEMBL document CHEMBL4513216, “Probing the Open Global Health Chemical Diversity Library for Multistage-Active Starting Points for Next-Generation Antimalarials” (ACS Infect Dis, 2020).
